Measured values from ChEMBL document CHEMBL1142162, “Synergistic interactions of the antiretroviral protease inhibitors saquinavir and ritonavir with chloroquine and mefloquine against Plasmodium falciparum in vitro” (Antimicrob Agents Chemother, 2007).
Active and inactive are the calls of the source. The calls are words filed in the database; no cut-off is given here.

Legend:
Type in all cases: functional, organism-based
[1] = tested on: Plasmodium falciparum; test: Antimalarial activity against Plasmodium falciparum Dd2
Outline: (§1)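 P. falciparum clones kept in modified candle jars; triplicate wells holding 100 µl culture (2% hematocrit, 1% parasitemia) plus 100 µl drug dilution or control. Growth read by tritiated hypoxanthine incorporation, media and vehicle controls on each plate. Experiments repeated at least twice; EC50 derived from pooled data of all experiments.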

[2] = tested on: Plasmodium falciparum; test: Antimalarial activity against Plasmodium falciparum FAC8; outline: as §1
[3] = tested on: Plasmodium falciparum; test: Antimalarial activity against Plasmodium falciparum D10; outline: as §1

Row | EC50 [1] | EC50 [3] | Compound | EC50 [2] | Activity [1]
1 | 850 nM | 1100 nM | CC(C)c1nc(CN(C)C(=O)N[C@H](C(=O)N[C@@H](Cc2ccccc2)C[C@H](O)[C@H](Cc2ccccc2)NC(=O)OCc2cncs2)C(C)C)cs1 [RITONAVIR] | 7000 nM | –
2 | 5100 nM | – | CC(C)C[C@H](NC(=O)[C@@H](O)[C@H](N)Cc1ccccc1)C(=O)O [UBENIMEX] | – | –
3 | – | 14000 nM | CC(C)CC(=O)N[C@H](C(=O)N[C@H](C(=O)N[C@@H](CC(C)C)[C@@H](O)CC(=O)N[C@@H](C)C(=O)N[C@@H](CC(C)C)[C@@H](O)CC(=O)O)C(C)C)C(C)C [PEPSTATIN] | – | inactive
4 | 960 nM | 5500 nM | CC(C)(C)NC(=O)[C@@H]1C[C@@H]2CCCC[C@@H]2CN1C[C@@H](O)[C@H](Cc1ccccc1)NC(=O)[C@H](CC(N)=O)NC(=O)c1ccc2ccccc2n1 [SAQUINAVIR] | – | –
5 | 2900 nM | – | CC(C)C[C@H](NC(=O)[C@H]1O[C@@H]1C(=O)O)C(=O)NCCCCN=C(N)N [E-64] | – | –

Row | Compound | EC50 [1] | EC50 [3] | EC50 [2] | Activity [1]
6 | CCN(CC)CCCC(C)Nc1ccnc2cc(Cl)ccc12 (stereo not drawn) [CHLOROQUINE] | 55 nM | – | – | –
7 | O[C@@H](c1cc(C(F)(F)F)nc2c(C(F)(F)F)cccc12)[C@H]1CCCCN1 [MEFLOQUINE] | 60 nM | 64 nM | 23 nM | –
